Assay outcomes (PubChem)
A selection: hits, their analogues and other compounds. The true share with any hit is near 1.4%.
PG9 binder: binds the HIV-1 gp120 antibody PG9; TR-FRET gp120-PG9 antibody binding; inhibition, % at 6.7 µM; hit rate 0.43% among 360,000; AID 624416; in the data active means inhibition above about 8.5%
NR2E3 ag-1: activates human NR2E3 receptor | Q9Y5X4 | CHO-S Gal4-NCOR/VP16-NR2E3 two-hybrid, luciferase | inhibition of corepressor binding, % at 3.98 µM | hit rate 0.35% among 360,000 | AID 602229;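 active means inhibition above the mean of all tested compounds plus 3 SD, cut at about 70% in these data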;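 further: 0% = DMSO with NR2E3 transfected cells and 100% = cells lacking NR2E3 construct; higher means lower luciferase signal from less NR2E3 corepressor binding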
NR2E3 ag-2: NR2E3 (human) agonism. Q9Y5X4. GST-NR2E3/biotin-RetCOR TR-FRET, 1536-well. inhibition of corepressor binding, % at 4.78 µM. hit rate 0.12% among 320,000;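 active means percent inhibition above the cutoff of mean plus 3 SD of all tested compounds, set per screening campaign, cut at about 20% in these data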;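 further: 0% = DMSO wells and 100% = biotin wells as full block of FRET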
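System: GST-NR2E3 and biotin-RetCOR proteins; probe or stimulus: 7 nM biotin-RetCOR; doses: compound at 4.8 µM, single dose; schedule: Compound–protein incubation for 5 h at 4 °C; detection: time-resolved FRET; read-out: percent inhibition; controls: biotin wells as high control, 0.6% DMSO wells as low control; format: 1536-well plates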
NR1D1 modulator: Rev-erb alpha (human) modulation | Rev-erbα–FITC-DNA binding, fluorescence polarization, 90 min | activity, % at 10 µM | hit rate 0.79% among 370,000;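 active means activity above about 14%, limit read from the data; passing the limit was not always enough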;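 further: 0% = DMSO wells with 35 nM protein and 100% = DMSO wells with 750 nM protein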
Target sequence (P20393 whole entry, looked up): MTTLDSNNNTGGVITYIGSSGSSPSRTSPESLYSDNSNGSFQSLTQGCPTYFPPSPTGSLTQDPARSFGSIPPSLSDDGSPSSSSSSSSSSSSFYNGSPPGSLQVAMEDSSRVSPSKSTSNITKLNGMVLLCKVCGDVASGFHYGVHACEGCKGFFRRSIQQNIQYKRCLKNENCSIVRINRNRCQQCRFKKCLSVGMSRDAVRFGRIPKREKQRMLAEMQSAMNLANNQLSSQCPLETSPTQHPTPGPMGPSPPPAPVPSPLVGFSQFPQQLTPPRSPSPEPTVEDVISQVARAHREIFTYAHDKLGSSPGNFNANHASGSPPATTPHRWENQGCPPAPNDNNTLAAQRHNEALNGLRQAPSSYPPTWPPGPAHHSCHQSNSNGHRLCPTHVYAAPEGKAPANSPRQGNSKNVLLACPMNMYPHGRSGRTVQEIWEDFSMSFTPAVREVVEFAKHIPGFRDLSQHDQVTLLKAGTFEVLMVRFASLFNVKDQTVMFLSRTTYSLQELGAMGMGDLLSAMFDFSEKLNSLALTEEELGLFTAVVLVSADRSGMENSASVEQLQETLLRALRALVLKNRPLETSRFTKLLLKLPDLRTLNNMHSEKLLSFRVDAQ
NR2E3 ag confirm: confirmation of human NR2E3 agonists; shares compounds with NR2E3 ag-1; inhibition, % at 3.98 µM; CHO-S mammalian two-hybrid NR2E3-NCOR, luciferase luminescence; hit rate 51% among 2,300; AID 624378;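 active means average inhibition above a cutoff equal to the mean inhibition of all tested compounds plus one SD, cut at about 70% in these data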;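 further: 0% = DMSO in NR2E3 cells and 100% = DMSO in cells lacking NR2E3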
VP16 counter: reduces GAL4-VP16 reporter signal in NR2E3 counterscreen. hit rate 29% among 2,300. CHO-S GAL4-VP16 luciferase reporter, luminescence. inhibition, % at 3.98 µM. AID 624379. shares compounds with NR2E3 ag-1;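 active means mean inhibition above a cutoff equal to the average over all tested compounds plus one standard deviation, cut at about 70% in these data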;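 further: luciferase from a UAS reporter driven by GAL4-VP16 transactivation; 0% = DMSO with VP16-transfected cells and 100% = DMSO with cells lacking VP16; higher means less reporter light so more repression of VP16 activity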
* marks the source's active call; other numbers are inactive results; . = no result shown.

SMILES	PG9 binder	NR2E3 ag-1	NR2E3 ag-2	NR1D1 modulator	NR2E3 ag confirm	VP16 counter
CC1=NN(C(N)=S)C(=O)C1N=Nc1c(C)cc(C)cc1C (centres undefined)	-0.7	72.7*	-0.8	-5.0	-21.1	-60.7
Cc1c(NC(=O)c2ccc(-c3cccc([N+](=O)[O-])c3)o2)c(=O)n(-c2ccccc2)n1C	-0.5	-25.6	2.5	-1.0	.	.
O=C(NC(=O)N1CCN(c2cccc(Cl)c2)CC1)c1ccccc1	-0.7	51.2	-1.9	-1.6	84.9*	35.3
CC(C)c1cc(C(=O)NC2CCCc3c2cnn3-c2ccccc2F)no1 (centres undefined)	2.4	59.8	-0.4	-0.7	47.2	52.5
CC(C)(C)c1ccc(CSc2nc(N)cc(=O)[nH]2)cc1	.	95.8*	0.0	.	76.2*	54.3
O=C(c1ccccc1)c1ccc(Cn2cc(-c3ccccc3)nn2)cc1	-0.8	64.0	-3.1	-0.4	84.2*	64.3
c1ccc(N2CCN(c3nc(-c4ccccn4)nc4ccccc34)CC2)cc1	-1.7	99.5*	-0.4	-1.8	22.7	15.1
Cn1ncc(S(=O)(=O)Cc2ccccc2)c(Cl)c1=O	-3.3	64.2	-1.7	-3.5	31.7	-1.1
CCC(c1nnnn1-c1c(C)cccc1C)N1CCN(c2ccc(C(F)(F)F)cc2[N+](=O)[O-])CC1 (centres undefined)	.	53.2	.	.	5.3	9.8
COc1ccc(-c2oc(=O)c3cc(OC)c(OC)cc3c2C#CCCCO)cc1	-0.7	14.2	.	12.9	.	.
CCCCOc1ccc(S(=O)(=O)Nc2cccnc2)cc1	-1.8	94.3*	3.1	-1.8	90.1*	74.4*
CC(O)(CS(=O)(=O)Cc1ccccc1)c1ccccc1Cl (centres undefined)	-2.2	-20.0	5.1	0.9	.	.
Cn1nc(C(C)(C)C)cc1NC(=O)C1(C)CCN1C(=O)CCc1ccccc1 (centres undefined)	-0.2	-23.3	.	-3.4	.	.
CN(C(=O)c1ccccc1Cl)c1ccccc1	-3.1	-5.3	-3.2	-4.1	.	.
COc1ccc(CC2(CO)CCN(CC3=Cc4cc(Cl)ccc4OC3)CC2)cc1	-0.1	69.2	0.2	-0.4	96.0*	73.8*
O=S(=O)(Nc1nc(-c2ccccc2)cs1)c1cccc(C(F)(F)F)c1	-0.1	70.6*	0.1	-6.8	87.9*	75.5*
O=C(O)c1ccc([N+](=O)[O-])nc1	-0.2	-20.4	.	-1.3	.	.
C/C(O)=C(\C#N)c1nnc2n1CCCCC2	2.6	1.6	-2.3	0.2	.	.
CCOCCCNC(=O)CSCc1nc(-c2ccc(SC)cc2)oc1C	-0.4	81.0*	2.1	3.5	81.1*	80.7*
CCCc1ccc(C(C)NC(=S)NC2CCCCC2)cc1 (centres undefined)	-1.2	50.9	.	5.8	41.8	51.0
CC(=O)N1c2ccc(S(=O)(=O)N3CCC(C(=O)N4CCN(c5cc(Cl)ccc5C)CC4)CC3)cc2CC1C (centres undefined)	-1.1	86.8*	3.0	4.2	90.5*	78.0*
CC(=O)c1cccc(NC(=O)Cn2nc(-c3ccccc3Cl)ccc2=O)c1	-0.7	-13.9	-3.7	-3.1	.	.
CC(=O)c1cccc(NC(=O)c2ccc(N(Cc3ccc(C)cc3)S(C)(=O)=O)cc2)c1	-3.0	27.2	1.4	-3.7	.	.
Cc1nn(Cc2ccc(C(=O)Nc3nccs3)cc2)c(C)c1Cl	0.1	68.3	3.0	-5.6	62.6	42.6
CC1c2ccccc2N(S(=O)(=O)c2ccccc2)C1C (centres undefined)	-0.4	19.3	.	-3.1	.	.
SMILES	PG9 binder	NR2E3 ag-1	NR2E3 ag-2	NR1D1 modulator	NR2E3 ag confirm	VP16 counter
CC1(C(=O)NC2CCCC2)CCC(=O)N1Cc1cccs1 (centres undefined)	-0.6	16.6	-0.4	1.4	.	.
Cc1ccc(-c2nc(CSCC(=O)N3CCOCC3)c(C)o2)cc1	-0.5	-23.8	-2.9	1.4	.	.
O=C(NC1CCSc2ccccc21)c1ccc(F)cc1 (centres undefined)	0.9	-0.9	2.5	-0.7	.	.
CN(CC(=O)Nc1ccccc1Cl)C(=O)c1cccc(S(=O)(=O)N2CCN(c3ccc(F)cc3)CC2)c1	-0.2	93.8*	-1.7	0.3	73.4*	50.5
O=C(CSc1c2c(nc3ccc(Cl)cc13)CCCC2)NCCCN1CCOCC1	-1.9	9.6	-0.6	4.3	.	.
Cc1ccc(/C=C/C(=O)c2c(C)cc(C)[nH]c2=O)cc1	.	49.2	4.2	-6.4	45.4	29.5
CSc1nc(-c2ccccc2)nc(NC(=O)C(C)C)c1C(C)=O	-1.9	-3.8	-0.5	2.0	.	.
COc1ccc(N2CCN(S(=O)(=O)c3ccc4c(c3)NC(=O)C(C)S4)CC2)cc1 (centres undefined)	0.0	64.1	1.0	-2.5	37.7	29.1
O=C(c1cc(S(=O)(=O)N2CCN(c3ccccc3)CC2)ccc1Cl)N1CCCCCCC1	0.5	67.3	2.8	-0.5	79.4*	48.4
COc1ccc(NC(=O)CCCn2c(=S)[nH]c3ccccc3c2=O)cc1	-0.6	-42.7	2.1	5.8	.	.
CN(C)S(=O)(=O)N1CCC(Oc2cccc(C(=O)NC3CCCCCC3)c2)CC1	-2.4	90.9*	-2.8	-0.3	60.4	53.7
COc1ccc(-c2coc3c(C(=O)NCc4ccc(OC)c(OC)c4)cccc23)c(C)c1	-0.6	91.3*	.	-6.5	95.1*	82.3*
CCC(=O)N1CCCc2cc(S(=O)(=O)N3CCN(c4ccccn4)CC3)ccc21	-0.5	68.5	-0.6	-4.2	92.6*	6.3
COc1ccc(C(O)c2nc(-c3ccncc3)cs2)cc1 (centres undefined)	0.3	63.5	.	-6.5	67.5	66.1
CC(=O)c1ccc(NC(=O)COC(=O)c2c3c(nc4ccccc24)/C(=C\c2cccs2)CCC3)cc1	0.4	-3.7	0.2	-0.9	.	.
CC(C)(C)NC(=O)Cn1c(=O)c(=O)n(Cc2ccccc2)c2ccc(Cl)cc21	0.2	-7.9	-4.8	-2.0	.	.
CC(C(=O)N1CCN(c2ccc(Cl)cc2)CC1)c1ncc(C(F)(F)F)cc1Cl (centres undefined)	0.1	80.7*	9.7	-2.5	76.0*	51.5
CC(C)C(=O)Nc1ccc(NC(=O)CCc2ccccc2)cn1	0.2	-19.1	2.7	-1.4	.	.
CN(CC(=O)Nc1cccc(F)c1)C(=O)c1ccc(N2CCCC2)c([N+](=O)[O-])c1	-0.8	63.1	-4.1	-0.9	18.7	23.3
Cc1ccc(NC(=O)C2CCN(S(=O)(=O)c3ccc4c(c3)NC(=O)C(C)S4)CC2)cc1C (centres undefined)	-1.8	74.0*	0.1	-0.1	92.7*	72.7*
COCCNC(=O)CSCc1nc(-c2ccc(SC)cc2)oc1C	3.0	92.1*	2.6	-2.0	84.6*	86.2*
CCCC(=O)N1CCCC(C(=O)c2ccc(OC)c(OC)c2)C1 (centres undefined)	-3.0	-15.1	-4.3	3.7	.	.
O=C(c1cncc(Br)c1)N1CCCc2ccccc21	-1.4	73.7*	-1.7	-0.6	-3.4	10.6
CC(=O)c1cn(CC(=O)Nc2ccc(C)c(C)c2)c2ccccc12	8.4	-20.3	5.0	9.5	.	.
